STAT1 blocker = reduces IFN-gamma driven STAT1 reporter signal. NIH 3T3 STAT1-luciferase reporter, luminescence. inhibition, % at 5.5 µM. 0.35% of 200,000 active. AID 920;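 active means inhibition above a set limit, the mean inhibition across all tested compounds plus 3 SD, cut at about 34% in these data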;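 further: 0% = IFN-gamma with DMSO and 100% = IFN-gamma with 300 µM nifuroxazide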
STAT3 inh-1 = reduces IL-6 driven STAT3 reporter signal. AID 862. U3A cells, IL-6 STAT3-luciferase reporter, luminescence; host cell line lacks STAT1. 0.89% of 190,000 active. inhibition, % at 5.5 µM;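 active means inhibition above the mean inhibition across all screened compounds plus 3 SD, cut at about 44% in these data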;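 further: 0% = DMSO only wells and 100% = 100 µM nifuroxazide control wells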
STAT1 act = STAT1 signaling activation; 2.6% of 200,000 active; AID 932; NIH 3T3 STAT1-luciferase reporter, IFN-gamma, luminescence; 100% = IFN-gamma alone, no compound; activation (% of control), % at 5.5 µM;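 active means activation above the screen-wide mean activation plus 3 SD, cut at about 130% in these data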;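 further: raw ratio to IFN-gamma control signal so 100% means no change and 0% no light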
STAT3 activator = STAT3 signaling activation; U3A cells, IL-6 STAT3-luciferase reporter, luminescence; 100% = signal with IL-6 EC80 alone; activation (% of control), % at 5.6 µM; 0.91% of 190,000 active;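 active means activation above the screen-wide mean of compound activation plus 3 SD, cut at about 130% in these data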;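 further: 0% = background luminescence of wells with medium and substrate only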
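Test system: Human STAT1-deficient U3A cells with stable STAT3-luciferase reporter | Also added: Interleukin-6, 33 ng/mL | Timing: Compound pre-incubation 1 h before IL-6, then 6 h stimulation at 37 °C | Technique: Luciferase reporter luminescence | Read-out: Percent of IL-6-only median luminescence | Benchmarks: IL-6-only wells as 100% reference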
STAT3 inh-2 = confirmation of STAT3 signaling inhibitors | U3A cells, IL-6 STAT3 luciferase reporter, luminescence; cell line lacks STAT1 | shares compounds with STAT3 inh-1 | 45% of 1,200 active | inhibition, % at 5.7 µM;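 active means inhibition above the hit cutoff computed for the primary STAT3 screen, cut at about 44% in these data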;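 further: 0% = IL-6 plus DMSO and 100% = IL-6 plus nifuroxazide control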
NFkB inh 2 = inhibits NF-kappaB, counter-screen to STAT3 inhibitors; AID 1308; HEK293T NF-kB luciferase reporter, TNF-alpha induced; shares compounds with STAT3 inh-1; inhibition, % at 5.7 µM; 36% of 1,200 active;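 active means inhibition above the mean of solvent-only control wells plus 3 SD, cutoff set per campaign, cut at about 13% in these data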;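 further: 0% = TNF-alpha with DMSO and 100% = TNF-alpha with MG high control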
STAT1 inh STAT3c = counter-screen for STAT3 inhibitors: STAT1 inhibition | shares compounds with STAT3 inh-1 | NIH 3T3 STAT1-luciferase reporter, IFN-gamma induced, luminescence | inhibition, % at 5.7 µM | 27% of 1,200 active;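 active means inhibition above the mean plus 3 SD of solvent-only control wells, limit set per screening run, cut at about 16% in these data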;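 further: 0% = DMSO with IFN-gamma and 100% = nifuroxazide control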
Active calls of the source: *; · = not tested or not shown. Rows were chosen to be rich in hits. Some 4.3% of all compounds tested hit in one or more screens of this group.

SMILES	STAT1 blocker	STAT3 inh-1	STAT1 act	STAT3 activator	STAT3 inh-2	NFkB inh 2	STAT1 inh STAT3c
c1ccc2oc(-c3csc(N4CCOCC4)n3)cc2c1	20	58*	80	53	31	-17	-103
Cc1nc(Nc2nc3ccccc3o2)nc2c1CCC2	8	70*	93	45	28	-7	-66
O=C(O)c1ccc(-c2nc(-c3cccc(C(F)(F)F)c3)cs2)cc1	8	10	91	99	·	·	·
CN1/C(=C\C(=O)C[n+]2ccc3ccccc3c2)C(C)(C)c2ccccc21	6	73*	95	41	74*	1	3
O=C(CSc1ccc(-c2ccccn2)nn1)c1ccccc1	-27	3	123	102	·	·	·
COc1ccc(-c2noc(-c3ccccc3-c3ccccc3)n2)cc1OC	-1	3	101	99	·	·	·
CCc1ccc(NC(=O)c2cc(C(C)C)on2)cc1	-23	48*	121	65	9	-36	-105
C[C@@H]1NC(=O)[C@H](CCC(=O)O)NC(=O)c2cc([N+](=O)[O-])cc(F)c2NCCC[C@@H](C(N)=O)NC1=O	-5	-10	105	106	·	·	·
O=C(N/N=C/c1ccccc1Cl)c1n[nH]c2c1CCCC2	-29	68*	126	43	73*	56*	23*
Cc1cnc(NC(=O)c2nn(C)cc2[N+](=O)[O-])s1	15	58*	83	54	20	12	-6
CC(=O)Nc1sc2c(c1C(N)=O)CCC2	1	7	94	95	·	·	·
CCOC(=O)C1(CCCc2ccccc2)CCN(C(=O)CCn2cncn2)CC1	-10	4	108	99	·	·	·
Clc1ccc(-c2nc(-c3ccccn3)no2)cc1Cl	-7	71*	106	45	33	14*	-31
COc1ccccc1C(=O)NCc1ccc(-c2nc3ccccc3s2)cc1	9	51*	91	56	-17	9	-81
COc1cccc(-c2cc(C(=O)Nc3cc(C)n(Cc4ccc(Cl)cc4)n3)no2)c1	-5	55*	103	58	70*	20*	-3
CCCCC[n+]1cccc2c3ccccc3ccc21	31	73*	70	42	66*	21*	24*
CCCCONc1ncnc2nonc12	-3	7	102	96	·	·	·
O=C(NCCO)c1ccc(CSc2nc3ccccc3[nH]2)cc1	-5	3	105	98	·	·	·
C=CCSc1nnc2c(n1)OC(C)=Nc1ccc(Br)cc1-2	-3	-19	102	124	·	·	·
Cc1cc(N2CCCCC2)nc(NCc2ccccc2)n1	23	46*	79	69	25	-9	21*
CCOC(=O)Cn1cc(C#N)c2ccccc21	0	5	98	102	·	·	·
Cc1ccc(OCc2nc(-c3cccs3)no2)c([N+](=O)[O-])c1	0	50*	98	61	-53	-27	-152
Cc1ccc(S(=O)(=O)/N=C(\N)Nc2nc(C)c3cc(C)c(C)cc3n2)cc1	0	44*	99	66	30	-7	-16
CCN(CC)CC#CCC(OC)(c1ccccc1)c1ccccc1	1	7	100	96	·	·	·
c1ccc(-c2cn(-c3ccccc3)c3ncnc(NCCCN4CCOCC4)c23)cc1	-4	8	104	100	·	·	·
SMILES	STAT1 blocker	STAT3 inh-1	STAT1 act	STAT3 activator	STAT3 inh-2	NFkB inh 2	STAT1 inh STAT3c
C[n+]1c2n(c3ccccc31)N=C(c1ccc(-c3ccccc3)cc1)CS2	29	66*	72	46	33	3	29*
COc1ccc(NC(=O)C2=Cc3ccccc3OC2)cc1	20	58*	81	54	24	-32	-109
CC(=O)c1c(C)[nH]c(C(=O)COc2cc(C)cc(C)c2)c1C	12	44*	89	66	36	7	12
COc1coc(C(O)C[N+](=O)[O-])cc1=O (stereo unspecified)	6	6	95	95	·	·	·
CC1C/C(=C/c2ccncc2)C(=O)/C(=C/c2ccncc2)C1 (stereo unspecified)	26	53*	75	57	44*	-20	19*
N#Cc1c(/N=C/c2ccco2)sc2c1CCC2	-17	8	116	98	·	·	·
O=C(CSc1nnc(SCc2cccc3ccccc23)s1)N=Nc1c(O)[nH]c2ccccc12	8	-17	93	114	·	·	·
O=C(NCCN1C(=O)C2C3C=CC(C3)C2C1=O)Nc1cccnc1 (stereo unspecified)	1	8	99	101	·	·	·
Cc1ccc(-c2cc(-c3ccccc3)no2)c(O)c1	-14	49*	113	56	7	18*	-21
CC(C)Nc1ncnc2c1cnn2-c1ccc(Cl)cc1	5	55*	93	55	16	-31	-186
COc1ccc(-c2ncccc2OC(=O)C23CC4CC(CC(C4)C2)C3)cc1OC	6	0	95	102	·	·	·
Cc1ccc(-c2cc3c(N=O)c4ccccc4c-3n[nH]2)cc1	33	117*	69	9	98*	80*	2
Fc1ccc(/C=C2\CCCC3=C2Nc2ncnn2C3c2ccc(F)cc2)cc1 (stereo unspecified)	5	45*	96	63	32	3	19*
CCOc1ccc(N=c2scc(-c3ccc(OC)cc3)n2CCO)cc1	3	59*	98	54	18	-2	-5
COc1ccc2c(c1)sc(=N)n2C	16	-1	85	102	·	·	·
Fc1cccc(F)c1/C=C/c1ccc2ccccc2n1	-3	56*	103	55	7	23*	-30
NC(=O)c1ccsc1NC(=O)c1ccc(N2CCCC2=O)cc1	10	62*	90	51	13	-24	-100
CC1CCN(S(=O)(=O)c2ccc(Oc3ccc([N+](=O)[O-])cc3)cc2)CC1	12	47*	89	68	18	-3	1
COc1ccc(CNC(=O)CCSCc2cccc(Cl)c2)c(OC)c1	-7	-5	107	105	·	·	·
OC1(c2ccc(OC(F)F)cc2)CSC(=Nc2cccnc2)N1C1CC1 (stereo unspecified)	15	53*	87	60	40	3	10
O=C(CCc1ccc(O)c(O)c1)NNC(=S)Nc1ccc(Br)cc1Cl	-7	-5	105	106	·	·	·
O=C(Nc1nccs1)c1ccc(S(=O)(=O)NCC2CCCCC2)cc1	5	71*	95	45	55*	11	3
O=C(Nc1ccccc1)N1CCN(c2nc3ccccc3s2)CC1	0	40	100	69	·	·	·
CCOC(=O)C1CCN(C(=O)CSc2ccccc2Cl)CC1	1	10	98	98	·	·	·
